{
  "source": "ChEMBL document CHEMBL4765301",
  "about": "“Discovery of novel TNNI3K inhibitor suppresses pyroptosis and apoptosis in murine myocardial infarction injury” (Eur J Med Chem, 2020)",
  "key": {"H9c2 [1]": {"tested_on": "H9c2", "assay": "Inhibition of OGD-induced apoptosis in rat H9c2 cells assessed as viable cells at 0.5 uM incubated for 24 hrs by annexinV-FITC and PI staining based flow cytometry analysis (reference value: 85 %)", "format": "functional"}, "Mus musculus": {"tested_on": "Mus musculus", "assay": "Cardioprotective activity in C57BL/6 mouse model of myocardial infarction assessed as reduction in ventricular dilatation at 25 mg/kg, ip administered for 28 days and measured on day 28 by H and E staining based fluorescence microscopy", "format": "functional, organism-based", "settings": "time 28.0 day", "method_in_brief": "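MI made in male C57BL/6 mice (5-6 weeks) by permanent LAD ligation under ip ketamine (100mg/kg)/xylazine (10mg/kg), ventilated. Groups: sham, saline (NS), inhibitor 25 mg/kg ip every two days, n=4. Hearts examined after 28 days; TTC, Masson's trichrome and H&E staining of sections for infarct, collagen/scar, LV inflammatory cells and dilatation.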"}, "H9c2 [2]": {"tested_on": "H9c2", "assay": "Effect on TNNI3K expression in rat H9c2 cells at 0.5 to 1 uM by Western blot analysis", "format": "functional, cell-based", "settings": "dose 0.5-1 µM", "method_in_brief": "(§1)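 H9c2 cells under OGD were treated with saline or 0.5 or 1.0 µM inhibitor. Cells were trypsinised, washed in cold PBS, lysed in RIPA with sonication and centrifuged 30 min. Total protein was quantified and separated by SDS-PAGE, then transferred to PVDF. Blots were probed with primary and secondary antibodies and detected by ECL.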"}, "H9c2 [3]": {"tested_on": "H9c2", "assay": "Inhibition of OGD-induced apoptosis in rat H9c2 cells assessed as reduction in IL-1beta level at 0.5 to 1 uM by Western blot analysis", "format": "functional, cell-based", "settings": "dose 0.5-1 µM", "method_in_brief": "as §1"}, "H9c2 [4]": {"tested_on": "H9c2", "assay": "Inhibition of OGD-induced apoptosis in rat H9c2 cells incubated for 24 hrs by annexinV-FITC and PI staining based flow cytometry analysis", "format": "functional, cell-based", "settings": "dose 0.5-1 µM"}, "H9c2 [5]": {"tested_on": "H9c2", "assay": "Inhibition of JNK phosphorylation in rat H9c2 cells at 0.5 to 1 uM by Western blot analysis", "format": "cell-based", "settings": "dose 0.5-1 µM", "method_in_brief": "as §1"}, "[6]": {"target": "T1, Serine/threonine-protein kinase TNNI3K (Rattus norvegicus) (UniProt Q7TQP6)", "T1 sequence (whole entry)": "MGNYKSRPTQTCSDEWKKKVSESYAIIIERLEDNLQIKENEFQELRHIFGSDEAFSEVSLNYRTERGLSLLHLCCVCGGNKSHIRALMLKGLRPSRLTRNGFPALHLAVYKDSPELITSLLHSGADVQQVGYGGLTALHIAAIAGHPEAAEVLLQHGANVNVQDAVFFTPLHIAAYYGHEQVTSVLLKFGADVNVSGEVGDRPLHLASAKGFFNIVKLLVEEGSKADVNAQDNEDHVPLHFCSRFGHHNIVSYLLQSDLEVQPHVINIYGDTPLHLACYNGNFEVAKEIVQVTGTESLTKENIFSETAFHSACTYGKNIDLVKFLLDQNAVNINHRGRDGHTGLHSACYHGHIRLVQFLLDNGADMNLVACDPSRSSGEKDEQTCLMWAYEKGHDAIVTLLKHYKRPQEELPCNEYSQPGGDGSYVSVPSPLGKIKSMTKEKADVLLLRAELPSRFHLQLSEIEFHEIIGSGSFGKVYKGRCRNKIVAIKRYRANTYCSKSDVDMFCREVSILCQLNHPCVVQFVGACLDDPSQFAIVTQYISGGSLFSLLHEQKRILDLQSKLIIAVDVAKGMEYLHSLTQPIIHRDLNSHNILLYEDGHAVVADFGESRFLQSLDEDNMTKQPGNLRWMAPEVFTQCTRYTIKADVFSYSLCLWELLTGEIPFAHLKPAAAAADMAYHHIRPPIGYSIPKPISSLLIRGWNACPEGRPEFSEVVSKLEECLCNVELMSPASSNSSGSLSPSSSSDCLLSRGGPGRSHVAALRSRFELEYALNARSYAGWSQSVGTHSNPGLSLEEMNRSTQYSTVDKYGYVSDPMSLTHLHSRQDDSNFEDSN", "assay": "Inhibition of TNNI3K in rat H9c2 cells assessed as reduction in p38 phosphorylation at 0.5 to 1 uM by Western blot analysis", "settings": "dose 0.5-1 µM"}, "H9c2 [7]": {"tested_on": "H9c2", "assay": "Inhibition of OGD-induced apoptosis in rat H9c2 cells assessed as necrotic cells at 1 uM incubated for 24 hrs by annexinV-FITC and PI staining based flow cytometry analysis (reference value: 2.45 %)", "format": "functional"}, "[8]": {"target": "Vascular endothelial growth factor receptor 2 (Homo sapiens) (UniProt P35968)", "sequence (P35968 whole entry)": "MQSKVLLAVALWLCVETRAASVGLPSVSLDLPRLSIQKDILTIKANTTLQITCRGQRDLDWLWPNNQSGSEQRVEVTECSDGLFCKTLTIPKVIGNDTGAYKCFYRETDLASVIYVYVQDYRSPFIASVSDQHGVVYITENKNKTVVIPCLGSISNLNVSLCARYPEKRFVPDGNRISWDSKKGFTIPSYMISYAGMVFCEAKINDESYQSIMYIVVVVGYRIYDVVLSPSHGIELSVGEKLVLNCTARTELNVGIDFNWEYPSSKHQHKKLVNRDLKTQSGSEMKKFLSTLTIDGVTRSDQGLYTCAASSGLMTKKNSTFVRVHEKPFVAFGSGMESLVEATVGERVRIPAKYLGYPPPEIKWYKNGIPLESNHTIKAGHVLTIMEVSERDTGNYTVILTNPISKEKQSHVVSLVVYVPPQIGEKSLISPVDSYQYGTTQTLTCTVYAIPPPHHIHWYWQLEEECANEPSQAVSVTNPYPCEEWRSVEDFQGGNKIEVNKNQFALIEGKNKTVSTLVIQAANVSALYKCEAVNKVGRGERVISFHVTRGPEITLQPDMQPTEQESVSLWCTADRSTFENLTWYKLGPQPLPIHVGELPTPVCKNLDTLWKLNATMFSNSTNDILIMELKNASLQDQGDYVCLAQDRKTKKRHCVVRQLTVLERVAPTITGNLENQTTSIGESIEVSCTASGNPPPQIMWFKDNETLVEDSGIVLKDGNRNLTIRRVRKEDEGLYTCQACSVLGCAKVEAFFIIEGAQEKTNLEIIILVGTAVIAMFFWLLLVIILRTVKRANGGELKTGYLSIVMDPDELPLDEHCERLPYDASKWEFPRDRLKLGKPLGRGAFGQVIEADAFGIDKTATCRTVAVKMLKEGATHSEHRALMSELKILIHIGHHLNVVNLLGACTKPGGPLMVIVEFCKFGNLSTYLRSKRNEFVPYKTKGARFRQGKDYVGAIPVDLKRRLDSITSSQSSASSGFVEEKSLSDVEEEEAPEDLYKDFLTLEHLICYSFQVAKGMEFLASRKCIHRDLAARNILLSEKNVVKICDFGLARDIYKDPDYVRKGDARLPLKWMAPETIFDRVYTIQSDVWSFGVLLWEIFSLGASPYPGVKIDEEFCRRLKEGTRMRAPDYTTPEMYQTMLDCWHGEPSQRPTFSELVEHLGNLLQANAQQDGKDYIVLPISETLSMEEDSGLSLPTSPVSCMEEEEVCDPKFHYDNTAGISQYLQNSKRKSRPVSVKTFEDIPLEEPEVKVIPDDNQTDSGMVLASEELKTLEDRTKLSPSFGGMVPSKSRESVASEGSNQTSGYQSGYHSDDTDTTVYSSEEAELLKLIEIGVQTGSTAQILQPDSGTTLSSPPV", "assay": "Inhibition of recombinant human KDR (790 to end residues) assessed as residual activity at 1 uM using myelin basic protein as substrate incubated for 40 mins by [gamma-33P]-ATP scintillation counting based radiometry assay relative to control"}, "[9]": {"target": "T2, Serine/threonine-protein kinase TNNI3K (Homo sapiens) (UniProt Q59H18)", "T2 sequence (whole entry)": "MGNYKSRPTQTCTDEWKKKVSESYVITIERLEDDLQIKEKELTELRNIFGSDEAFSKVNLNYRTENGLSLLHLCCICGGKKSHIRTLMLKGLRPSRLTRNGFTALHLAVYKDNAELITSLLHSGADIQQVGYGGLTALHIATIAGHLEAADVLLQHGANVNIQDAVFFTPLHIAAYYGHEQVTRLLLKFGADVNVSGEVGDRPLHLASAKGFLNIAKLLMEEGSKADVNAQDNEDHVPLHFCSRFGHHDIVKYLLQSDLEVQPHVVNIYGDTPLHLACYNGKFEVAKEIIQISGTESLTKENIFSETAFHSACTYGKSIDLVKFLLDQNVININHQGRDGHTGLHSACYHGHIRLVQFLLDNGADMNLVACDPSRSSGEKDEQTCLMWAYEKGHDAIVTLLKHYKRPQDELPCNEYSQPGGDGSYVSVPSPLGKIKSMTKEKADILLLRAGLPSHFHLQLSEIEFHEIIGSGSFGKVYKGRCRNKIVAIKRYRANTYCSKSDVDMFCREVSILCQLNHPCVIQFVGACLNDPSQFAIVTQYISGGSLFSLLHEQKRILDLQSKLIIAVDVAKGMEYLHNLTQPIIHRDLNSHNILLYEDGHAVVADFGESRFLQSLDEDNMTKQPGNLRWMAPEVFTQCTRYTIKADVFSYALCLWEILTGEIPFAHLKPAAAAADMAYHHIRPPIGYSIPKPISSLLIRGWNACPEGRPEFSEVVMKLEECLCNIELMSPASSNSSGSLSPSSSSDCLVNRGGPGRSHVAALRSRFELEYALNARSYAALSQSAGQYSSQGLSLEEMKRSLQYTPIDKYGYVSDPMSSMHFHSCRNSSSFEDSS", "assay": "Inhibition of TNNI3K (unknown origin) assessed as residual activity at 1 uM using biotinylated CTnI as substrate by HTRF analysis relative to control", "method_in_brief": "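TNNI3K was assayed by HTRF using a GST-tagged TNNI3K kinase domain and a biotinylated cardiac troponin I substrate peptide, followed by the two HTRF detection reagents. Compounds were screened at 1.0 µM, then IC50s were determined.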"}},
  "note": "Active and inactive are the calls of the source. The calls are words filed in the database; no cut-off is given here.",
  "data": [
    {"smiles": "CN(C)CCCN1CCc2c(sc3ncnc(Nc4ccc(N(C)C)c(NC(=O)c5ccco5)c4)c23)C1", "values": [
      {"measurement": "inhibition at 0.5 µM", "setting": "H9c2 [1]", "value": 87, "unit": "%"},
      {"measurement": "Activity", "setting": "Mus musculus", "value": "Active"},
      {"measurement": "inhibition", "setting": "H9c2 [2]", "value": "inactive"},
      {"measurement": "inhibition", "setting": "H9c2 [3]", "value": "Active"},
      {"measurement": "inhibition", "setting": "H9c2 [4]", "value": "Dose-dependent effect"},
      {"measurement": "inhibition", "setting": "H9c2 [5]", "value": "inactive"},
      {"measurement": "inhibition", "setting": "[6]", "value": "Active"},
      {"measurement": "inhibition at 1 µM", "setting": "H9c2 [7]", "value": 1.07, "unit": "%"},
      {"measurement": "Activity", "setting": "[8]", "value": 80, "unit": "%"},
      {"measurement": "Activity", "setting": "[9]", "value": 28, "unit": "%"}
    ]}
  ]
}
